Published values collected from several papers.
Each line is one published result; the experiments were not run side by side.
ABL1 M351T phosphorylated: Tyrosine-protein kinase ABL1, phosphorylated (ABL1, Homo sapiens, UniProt P00519, M351T)
ABL1 F317L non-phosphorylated: Tyrosine-protein kinase ABL1, non-phosphorylated (ABL1, Homo sapiens, UniProt P00519, F317L)
ABL1 F317I phosphorylated: Tyrosine-protein kinase ABL1, phosphorylated (ABL1, Homo sapiens, UniProt P00519, F317I)
ABL1 Y253F: Tyrosine-protein kinase ABL1 (ABL1, Homo sapiens, UniProt P00519, Y253F)
ABL1 T315I phosphorylated: Tyrosine-protein kinase ABL1, phosphorylated (ABL1, Homo sapiens, UniProt P00519, T315I)
ABL1 F317I non-phosphorylated: Tyrosine-protein kinase ABL1, non-phosphorylated (ABL1, Homo sapiens, UniProt P00519, F317I)
ABL1 F317L phosphorylated: Tyrosine-protein kinase ABL1, phosphorylated (ABL1, Homo sapiens, UniProt P00519, F317L)
ABL1 Q252H phosphorylated: Tyrosine-protein kinase ABL1, phosphorylated (ABL1, Homo sapiens, UniProt P00519, Q252H)
ABL1 Q252H non-phosphorylated: Tyrosine-protein kinase ABL1, non-phosphorylated (ABL1, Homo sapiens, UniProt P00519, Q252H)
ABL1 phosphorylated: Tyrosine-protein kinase ABL1, phosphorylated (ABL1, Homo sapiens, UniProt P00519)

O=C(NCc1ncc(C(F)(F)F)cc1Cl)c1ccc2c(c1)C1(CCS(=O)(=O)CC1)[C@@H](C1CC1)N2S(=O)(=O)c1ccc(F)cc1
remaining binding (ABL1 M351T phosphorylated; cell-free assay, competition with immobilised ligand; 1 µM): 94%

N[C@@H]1CCN(c2nccc(-c3cnn4ncccc34)n2)C1
remaining binding (Tyrosine-protein kinase ABL1 (ABL1, Homo sapiens, UniProt P00519, Q252H); binding; 1 µM): 74%

O=C(NCCCN1CCOCC1)c1ccc(Nc2ncc(Cl)c(-c3ccc(Cl)s3)n2)cc1
remaining binding (ABL1 F317L non-phosphorylated; binding, competition with immobilised ligand; 1 µM): 71%

Nc1ncc2c(n1)-c1c([nH]c3ccc(C#CC4CC4)cc13)CCCC2
remaining binding (ABL1 M351T phosphorylated; binding, competition with immobilised ligand; 1 µM): 95%

CN(c1nccc(-c2cnn3ncccc23)n1)C1CC1
remaining binding (Tyrosine-protein kinase ABL1 (ABL1, Homo sapiens, UniProt P00519, T315I); binding; 1 µM): 100%

O=C(Nc1c[nH]nc1C(=O)NC1CCNCC1)c1cc(F)cc(F)c1
remaining binding (ABL1 F317I phosphorylated; binding, competition with immobilised ligand; 1 µM): 85%

CC1CCCN1c1nccc(-c2cnn3ncccc23)n1 (stereo not shown)
remaining binding (Tyrosine-protein kinase ABL1 (ABL1, Homo sapiens, UniProt P00519, F317L); binding; 1 µM): 96%

Cc1c(C(=O)O)cc(-c2ccc(C3CCNCC3)cc2)c2ccc(-c3ccc(C(F)(F)F)cc3)cc12
remaining binding (ABL1 F317I phosphorylated; binding; 1 µM): 100%

O=C(c1ccc(Nc2nccc(-c3cc4ccccc4s3)n2)cc1)N1CCC(N2CCCC2)CC1
remaining binding (ABL1 F317I phosphorylated; binding, competition with immobilised ligand; 1 µM): 99%

F[C@@H]1CCN(c2nccc(-c3cnn4ncccc34)n2)C1
remaining binding (ABL1 Y253F; binding; 1 µM): 90%

O=C(NCC1CCOCC1)c1n[nH]cc1NC(=O)c1c(F)cccc1F
remaining binding (ABL1 F317L non-phosphorylated; binding, competition with immobilised ligand; 1 µM): 88%

O=C(NCCCN1CCOCC1)c1ccc(Nc2nccc(-c3cc4ccccc4s3)n2)cc1
remaining binding (ABL1 T315I phosphorylated; binding, competition with immobilised ligand; 1 µM): 41%

COc1ncc2cc3ccccc3nc2c1C#N
remaining binding (ABL1 F317I non-phosphorylated; cell-free assay, competition with immobilised ligand; 5 µM): 96%

CCOCCn1cc(C(=O)Nc2ccc(-n3nc(-c4cccnc4)cc3C(F)(F)F)cn2)ccc1=O
remaining binding (ABL1 F317L phosphorylated; cell-free assay, competition with immobilised ligand; 1 µM): 79%

O=C(c1ccc(Nc2ncc(Cl)c(-c3cc4ccccc4s3)n2)cc1)N1CCC(N2CCCC2)CC1
remaining binding (ABL1 F317L phosphorylated; binding, competition with immobilised ligand; 1 µM): 54%

COc1cnc(Nc2cccc(S(N)(=O)=O)c2)nc1N1CCN(c2ccccc2)C(=O)C1
remaining binding (ABL1 Q252H phosphorylated; binding, competition with immobilised ligand; 1 µM): 87%

Nc1c(C(=O)NCc2ccc(C(=O)NCCCC3CCCCC3)cc2)cnn1-c1ccccc1
remaining binding (ABL1 Q252H non-phosphorylated; cell-free assay, competition with immobilised ligand; 0.1 µM): 87%

O=C(c1ccc(Nc2ncc(Cl)c(-c3ccc(Cl)s3)n2)cc1)N1CCC(N2CCCC2)CC1
remaining binding (Tyrosine-protein kinase ABL1, non-phosphorylated (ABL1, Homo sapiens, UniProt P00519, H396P); binding, competition with immobilised ligand; 1 µM): 0.35%

CNC(=O)[C@@H]1CC[C@@H](n2c(-c3ccc4cnccc4c3)nc3ccc(C(=O)NCc4cccc(C(N)=O)c4)cc32)C1
remaining binding (ABL1 F317L non-phosphorylated; binding, competition with immobilised ligand; 1 µM): 97%

CN(C)c1nccc(-c2cnn3ncccc23)n1
remaining binding (ABL1 Y253F; binding; 1 µM): 86%

C=CC(=O)N1CCC(C(=O)NCC(=O)N2CCN(c3nc(-c4cnc(N)nc4C(F)F)nc(N4CCOCC4)n3)CC2)CC1
remaining binding (ABL1 F317I non-phosphorylated; binding, competition with immobilised ligand; 1 µM): 100%

C[C@@H]1CCN(c2nccc(-c3cnn4ncccc34)n2)C1
remaining binding (ABL1 phosphorylated; binding; 1 µM): 61%

CCN1CCN(Cc2ccc(C(=O)Nc3ccc(C)c(Oc4ccc5c(c4)CC(=O)N5)c3)cc2C(F)(F)F)CC1
remaining binding (ABL1 phosphorylated; binding, competition with immobilised ligand; 1 µM): 34%

COc1ccc2c(O[C@@H]3C[C@H]4C(=O)N[C@]5(C(=O)O)CC5/C=C\CCCCC[C@H](NC(=O)OC5CCCC5)C(=O)N4C3)cc(-c3csc(NC(=O)C(C)C)n3)nc2c1C (stereo partly shown)
remaining binding (ABL1 phosphorylated; cell-free assay, competition with immobilised ligand; 1 µM): 93%

COc1cnc(Nc2cccc(S(N)(=O)=O)c2)nc1N1CCN(c2ccccc2)CC1
remaining binding (ABL1 F317L phosphorylated; binding, competition with immobilised ligand; 1 µM): 74%

CO[C@H]1CC[C@H](CNc2ccc(S(=O)(=O)NC(=O)c3ccc(N4CCN(CC5=C(c6ccc(Cl)cc6)CC(C)(C)CC5)CC4)cc3Oc3cnc4[nH]ccc4c3)cc2[N+](=O)[O-])CC1
remaining binding (ABL1 Q252H non-phosphorylated; cell-free assay, competition with immobilised ligand; 1 µM): 81%

Cc1cnc(Nc2ccc(C(=O)N3CCC(N4CCCC4)CC3)cc2)nc1-c1cc2ccccc2s1
remaining binding (ABL1 Q252H phosphorylated; binding, competition with immobilised ligand; 1 µM): 1.4%

O=C(NS(=O)(=O)c1ccc(NCC2CCOCC2)c([N+](=O)[O-])c1)c1ccc(N2CCN(Cc3ccc(C(F)(F)F)cc3-c3ccc(Cl)cc3)CC2)cc1Oc1cnc2[nH]ccc2c1
remaining binding (ABL1 Q252H non-phosphorylated; cell-free assay, competition with immobilised ligand; 1 µM): 100%

C[C@@H](c1ccc(-n2cnc3c(N)ncnc32)cc1)N1CCc2nn(C)c(Cc3ccccc3)c2C1=O
remaining binding (Tyrosine-protein kinase ABL1, phosphorylated (ABL1, Homo sapiens, UniProt P00519, H396P); binding, competition with immobilised ligand; 0.1 µM): 79%

CC(=O)C1=C(C)N(c2cccc(C(F)(F)F)c2)C(=O)N[C@@H]1c1ccc(C#N)nc1
remaining binding (ABL1 T315I phosphorylated; cell-free assay, competition with immobilised ligand; 1 µM): 96.9%

c1cncc(-c2cccc(Nc3nccc(NC4CCCCC4)n3)c2)c1
remaining binding (Tyrosine-protein kinase ABL1, non-phosphorylated (ABL1, Homo sapiens, UniProt P00519); binding, competition with immobilised ligand; 10 µM): 35%
